Assay results published in ChEMBL document CHEMBL3227966, “Synthesis and antitumor and antiviral activities of 1-beta-D-arabinofuranosyl-2-amino-1,4(2H)-iminopyrimidine and its derivatives” (1979).
Calls of active or inactive are those of the source. The rule behind the calls is not given here.

Columns and labels:
Suid alphaherpesvirus 1 = assay: Antiviral activity against Pseudorabies virus infected in human KB cells assessed as inhibition of virus-induced cytopathic effect after 72 hrs by microscopically; format: functional, organism-based
KB [1] = assay: Antiviral activity against rhinovirus type 13 infected in human KB cells assessed as inhibition of virus-induced cytopathic effect after 72 hrs by microscopically; format: functional, cell-based; settings: Human rhinovirus A13
Summary of the method: (§1)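 KB monolayers (18-24 h) were exposed to about 320 CCID50 of virus, with compound added within 15 min. CPE (0-4) and cytotoxicity were scored microscopically after 72 h at 37 °C. Virus rating was the summed (virus control − treated) CPE across drug levels, halved at partially toxic levels. Ratings: 0.5 slight/none, 0.5-0.9 moderate, 1.0 marked.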

KB [2] = assay: Antiviral activity against Myxoma virus infected in human KB cells assessed as inhibition of virus-induced cytopathic effect after 72 hrs by microscopically; format: functional, cell-based; summary of the method: as §1
L1210 [3] = assay: Antitumor activity against mouse L1210 cells allografted in BDF/1 mouse assessed as tumor weight reduction on day 5 at 600 mg/kg, ip qd treated 24 hrs after tumor implantation relative to control; format: functional, organism-based; set-up: dose 600 mg/kg
Human alphaherpesvirus 1 [4] = assay: Antiviral activity against Herpes simplex virus type 1 infected in human KB cells assessed as inhibition of virus-induced cytopathic effect after 72 hrs by microscopically; format: functional, organism-based; summary of the method: as §1
L1210 [5] = assay: Antitumor activity against mouse L1210 cells allografted in BDF/1 mouse assessed as […] at 600 mg/kg, ip qd treated 24 hrs after tumor implantation relative to control; format: functional; settings: route intraperitoneal
Summary of the method: (§2)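 Female BDF1 mice, 6–8 per group, were inoculated ip with 1×10^5 viable L1210 cells. Drug was given ip once daily on days 1–5, starting 24 h after implant, in freshly prepared isotonic sterile saline. Controls received 0.2 mL saline. Read-outs were survivors (cures) and T/C, with survivors excluded from T/C. P values came from the Wilcoxon nonparametric method.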

Human alphaherpesvirus 1 [6] = assay: Antiviral activity against Herpes simplex virus type 1 infected in Swiss albino mouse assessed as increase in mouse survival at 0.033 mg/kg, ic single dose after 6 hrs of infection relative to control; format: functional; settings: Human alphaherpesvirus 1, 6 h
Summary of the method: (§3)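 Swiss albino mice, six per group, were infected intracerebrally with HSV-1 at about 10 LD50. Six hours later each received a single ic drug injection in Hank's balanced salt solution. Controls received the same volume of Hank's solution alone. Efficacy was the increase in number of survivors versus controls.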

L1210 [7] = assay: Antitumor activity against mouse L1210 cells allografted in BDF/1 mouse assessed as mouse survival at 600 mg/kg, ip qd treated 24 hrs after tumor implantation relative to control; format: functional; settings: route intraperitoneal; summary of the method: as §2
L1210 [8] = assay: Antitumor activity against mouse L1210 cells allografted in BDF/1 mouse assessed as mouse survival upto 60 days at 600 mg/kg, ip qd treated 24 hrs after tumor implantation relative to control; format: functional; summary of the method: as §2
L1210 [9] = assay: Antitumor activity against mouse L1210 cells allografted in BDF/1 mouse assessed as increase in life span at 600 mg/kg, ip qd treated 24 hrs after tumor implantation relative to control; format: functional; settings: route intraperitoneal; summary of the method: as §2
Vaccinia virus = assay: Antiviral activity against Vaccinia virus infected in human KB cells assessed as inhibition of virus-induced cytopathic effect after 72 hrs by microscopically; format: functional, organism-based; settings: Orthopoxvirus vaccinia
Human alphaherpesvirus 1 [10] = assay: Antiviral activity against Herpes simplex virus type 1 infected in Swiss albino mouse assessed as increase in mouse survival at 0.14 mg/kg, ic single dose after 6 hrs of infection relative to control; format: functional; settings: Human alphaherpesvirus 1, 6 h; summary of the method: as §3
L1210 [11] = assay: Antitumor activity against mouse L1210 cells allografted in BDF/1 mouse assessed as mouse survival upto 60 days at 400 mg/kg, ip qd treated 24 hrs after tumor implantation relative to control; format: functional, organism-based; set-up: dose 400 mg/kg
Summary of the method: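 BDF1 female mice, six to eight per group, inoculated ip with 1×10^5 viable L1210 cells. Drug was given ip once daily on days 1-5, starting 24 h after implant, in freshly prepared isotonic sterile saline. Controls received 0.2 mL saline. Read-out was survivors (cures) and T/C excluding survivors. P was derived by the Wilcoxon nonparametric method.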

L1210 [12] = assay: Antitumor activity against mouse L1210 cells allografted in BDF/1 mouse assessed as tumor weight reduction on day 5 at 400 mg/kg, ip qd treated 24 hrs after tumor implantation relative to control; format: functional, organism-based; set-up: dose 400 mg/kg
L1210 [13] = assay: Antitumor activity against mouse L1210 cells allografted in BDF/1 mouse assessed as mouse survival at 400 mg/kg, ip qd treated 24 hrs after tumor implantation relative to control; format: functional; settings: route intraperitoneal; summary of the method: as §2
L1210 [14] = assay: Antitumor activity against mouse L1210 cells allografted DBA/2 mouse assessed as increase in life span; format: functional

For `N=c1ccn([C@@H]2O[C@H](CO)[C@@H](OP(=O)(O)O)[C@@H]2O)c(N)n1`, the inhibition (Suid alphaherpesvirus 1) was “Active”, the inhibition (KB [1]) was “inactive” and the inhibition (KB [2]) was “Active”. For the same molecule, the inhibition (L1210 [3]) was “Active”, the inhibition (Human alphaherpesvirus 1 [4]) was “Active” and the T/C (L1210 [5]) was 2.44. It also gave a survival at 0.033 mg/kg (Human alphaherpesvirus 1 [6]) of 0%, a Survival (L1210 [7]) of 22.5 days and a survival at 600 mg/kg (L1210 [8]; route intraperitoneal) of 33%. For the same molecule, the Activity (L1210 [9]) was 144%, the inhibition (Vaccinia virus) was “Active” and the survival at 0.14 mg/kg (Human alphaherpesvirus 1 [10]) was 50%.

For `N=c1nc(N)n([C@@H]2O[C@H](CO)[C@@H](OP(=O)(O)O)[C@@H]2O)cc1F`, the inhibition (Suid alphaherpesvirus 1) was “Active”, the inhibition (KB [1]) was “inactive” and the inhibition (KB [2]) was “Active”. For the same molecule, the inhibition (Human alphaherpesvirus 1 [4]) was “Active” and the inhibition (Vaccinia virus) was “Active”.

`N=c1ccn2c(n1)O[C@@H]1[C@H](O)[C@@H](CO)O[C@H]12` was tested, and the inhibition (L1210 [3]) was “Active”, the T/C (L1210 [5]) was 2.81 and the Survival (L1210 [7]) was 24 days. For the same molecule, the Activity (L1210 [8]) was “inactive”.

For `Nc1ccn([C@@H]2O[C@H](CO)[C@@H](O)[C@@H]2O)c(=O)n1` [CYTARABINE], the inhibition (Suid alphaherpesvirus 1) was “Active”, the inhibition (KB [2]) was “Active” and the inhibition (Human alphaherpesvirus 1 [4]) was “Active”. The survival at 0.033 mg/kg (Human alphaherpesvirus 1 [6]) was 0%, the inhibition (Vaccinia virus) was “Active” and the survival at 0.14 mg/kg (Human alphaherpesvirus 1 [10]) was 40%.

`N=c1nc2n(cc1F)[C@@H]1O[C@H](CO)[C@@H](OP(=O)(O)O)[C@H]1O2` was tested, and the inhibition (Human alphaherpesvirus 1 [4]) was “Active”.

For `N=c1ccn([C@@H]2O[C@H](CO)[C@@H](O)[C@@H]2O)c(N)n1`, the inhibition (Suid alphaherpesvirus 1) was “Active”, the inhibition (KB [2]) was “Active” and the inhibition (Human alphaherpesvirus 1 [4]) was “Active”. For the same molecule, the Activity (L1210 [11]) was “Active”, the inhibition (L1210 [12]) was “Active” and the Survival (L1210 [13]) was 60 days. For the same molecule, the inhibition (Vaccinia virus) was “Active”.

In the case of `Nc1ccn([C@@H]2O[C@H](CO)[C@@H](OP(=O)(O)O)[C@@H]2O)c(=O)n1`, the inhibition (Suid alphaherpesvirus 1) is reported as “Active”, the inhibition (KB [1]) is reported as “Active” and the inhibition (KB [2]) is reported as “Active”. For the same molecule, the inhibition (Human alphaherpesvirus 1 [4]) was “Active” and the inhibition (Vaccinia virus) was “Active”.

With `N=c1nc2n(cc1F)[C@@H]1O[C@H](CO)[C@@H](O)[C@H]1O2` the Activity (L1210 [14]) was 80%.

`N=c1ccn2c(n1)O[C@@H]1[C@H](OP(=O)(O)O)[C@@H](CO)O[C@H]12` was tested, and the inhibition (Suid alphaherpesvirus 1) was “Active”, the inhibition (KB [1]) was “Active” and the inhibition (KB [2]) was “Active”. The inhibition (L1210 [3]) was “Active”, the inhibition (Human alphaherpesvirus 1 [4]) was “Active” and the T/C (L1210 [5]) was 2.07. The survival at 0.033 mg/kg (Human alphaherpesvirus 1 [6]) was 0%, the Survival (L1210 [7]) was 17.5 days and the Activity (L1210 [8]) was “inactive”. For the same molecule, the inhibition (Vaccinia virus) was “Active” and the survival at 0.14 mg/kg (Human alphaherpesvirus 1 [10]) was 40%.
